Marks after values point to notes of the source that are not given here.
Key:
[1] = Pharmacokinetics of oral MTX in rats alone and coadministered with MOC; format: in vivo, Sprague–Dawley rats
Summary of the method: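 Groups were dosed orally and in parallel: MTX 5.0 mg/kg with an equal volume of water (n = 6), or with decoction given 0.5 h earlier. Rats were fasted overnight. Tail-vein blood (0.5 mL) was drawn at 0.25–48 h, and serum MTX was measured by fluorescence polarization immunoassay using the kit calibration. AUC0-t was derived by noncompartmental analysis.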

[2] = Mortality of rats observed during the pharmacokinetic study; format: in vivo, Sprague–Dawley rats; conditions: oral MTX 5.0 mg/kg alone or coadministered with MOC (three groups)
Summary of the method: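 Male Sprague–Dawley rats (350–450 g) were fasted overnight with water allowed, and food was returned 3 h after dosing. They received oral MTX 5.0 mg/kg, given alone with water or 0.5 h after oral decoction at 2.0 or 4.0 g/kg. A fourth group got 2.0 g/kg thrice daily for 2 days before MTX. Deaths were noted over the 48-h sampling period.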

[3] = molecular target: MRP2 (Canis lupus familiaris, UniProt A0A8I3SCV5); assay: MRP2 activity: intracellular accumulation of GSMF; format: cell-based; conditions: MDCKII-WT cells
[4] = molecular target: MRP2 (Homo sapiens, UniProt Q92887); format: cell-based; conditions: MDCKII-MRP2 cells, 100 μM spiked in blank serum, Fig. 3(C)
[5] = system: MDCKII-WT cells; assay: MTT assay for cell viability, MDCKII-WT cells; format: cell-based, canine; conditions: 150 μM, MDCKII-WT cells (data not shown)
Summary of the method: (§1)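 MDCKII cells (wild-type or BCRP-overexpressing, from the Netherlands Cancer Institute) were grown in DMEM with 10% FBS and 1% penicillin-streptomycin-glutamine at 37 °C under 5% CO₂. Viability after exposure to test agents was measured by MTT assay, following a cited method with minor modification.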

[6] = system: MDCKII-BCRP cells; assay: MTT assay for cell viability, MDCKII-BCRP cells; format: cell-based, canine; conditions: 100 μM, MDCKII-BCRP cells (data not shown)
Summary of the method: as §1

[7] = molecular target: T1, BCRP (Homo sapiens, UniProt Q9UNQ0); conditions: concentrations of 12.5–100 μM; cited from earlier work
T1 sequence (Q9UNQ0 1-655): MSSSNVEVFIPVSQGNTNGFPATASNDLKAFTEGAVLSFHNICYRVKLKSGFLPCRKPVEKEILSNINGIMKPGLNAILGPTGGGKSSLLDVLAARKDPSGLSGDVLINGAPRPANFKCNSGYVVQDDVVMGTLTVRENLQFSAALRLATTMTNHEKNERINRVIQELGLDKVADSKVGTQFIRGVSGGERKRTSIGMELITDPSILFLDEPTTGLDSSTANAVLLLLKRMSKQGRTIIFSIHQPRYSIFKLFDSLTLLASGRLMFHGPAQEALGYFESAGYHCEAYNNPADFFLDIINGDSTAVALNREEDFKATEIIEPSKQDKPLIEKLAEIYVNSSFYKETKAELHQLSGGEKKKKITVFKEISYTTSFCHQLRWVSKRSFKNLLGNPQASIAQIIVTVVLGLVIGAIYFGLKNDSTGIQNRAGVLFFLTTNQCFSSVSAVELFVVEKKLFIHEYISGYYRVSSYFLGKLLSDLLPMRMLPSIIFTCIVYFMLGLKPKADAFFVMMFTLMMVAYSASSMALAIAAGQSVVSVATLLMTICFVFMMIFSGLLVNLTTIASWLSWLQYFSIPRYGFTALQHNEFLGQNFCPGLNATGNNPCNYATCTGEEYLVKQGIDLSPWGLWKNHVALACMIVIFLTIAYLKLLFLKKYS

[8] = 50 μM, MN/HK experiment, Fig. 3(B)

Chain of MRP2 (Canis lupus familiaris, UniProt A0A8I3SCV5) (A0A8I3SCV5 1-1544): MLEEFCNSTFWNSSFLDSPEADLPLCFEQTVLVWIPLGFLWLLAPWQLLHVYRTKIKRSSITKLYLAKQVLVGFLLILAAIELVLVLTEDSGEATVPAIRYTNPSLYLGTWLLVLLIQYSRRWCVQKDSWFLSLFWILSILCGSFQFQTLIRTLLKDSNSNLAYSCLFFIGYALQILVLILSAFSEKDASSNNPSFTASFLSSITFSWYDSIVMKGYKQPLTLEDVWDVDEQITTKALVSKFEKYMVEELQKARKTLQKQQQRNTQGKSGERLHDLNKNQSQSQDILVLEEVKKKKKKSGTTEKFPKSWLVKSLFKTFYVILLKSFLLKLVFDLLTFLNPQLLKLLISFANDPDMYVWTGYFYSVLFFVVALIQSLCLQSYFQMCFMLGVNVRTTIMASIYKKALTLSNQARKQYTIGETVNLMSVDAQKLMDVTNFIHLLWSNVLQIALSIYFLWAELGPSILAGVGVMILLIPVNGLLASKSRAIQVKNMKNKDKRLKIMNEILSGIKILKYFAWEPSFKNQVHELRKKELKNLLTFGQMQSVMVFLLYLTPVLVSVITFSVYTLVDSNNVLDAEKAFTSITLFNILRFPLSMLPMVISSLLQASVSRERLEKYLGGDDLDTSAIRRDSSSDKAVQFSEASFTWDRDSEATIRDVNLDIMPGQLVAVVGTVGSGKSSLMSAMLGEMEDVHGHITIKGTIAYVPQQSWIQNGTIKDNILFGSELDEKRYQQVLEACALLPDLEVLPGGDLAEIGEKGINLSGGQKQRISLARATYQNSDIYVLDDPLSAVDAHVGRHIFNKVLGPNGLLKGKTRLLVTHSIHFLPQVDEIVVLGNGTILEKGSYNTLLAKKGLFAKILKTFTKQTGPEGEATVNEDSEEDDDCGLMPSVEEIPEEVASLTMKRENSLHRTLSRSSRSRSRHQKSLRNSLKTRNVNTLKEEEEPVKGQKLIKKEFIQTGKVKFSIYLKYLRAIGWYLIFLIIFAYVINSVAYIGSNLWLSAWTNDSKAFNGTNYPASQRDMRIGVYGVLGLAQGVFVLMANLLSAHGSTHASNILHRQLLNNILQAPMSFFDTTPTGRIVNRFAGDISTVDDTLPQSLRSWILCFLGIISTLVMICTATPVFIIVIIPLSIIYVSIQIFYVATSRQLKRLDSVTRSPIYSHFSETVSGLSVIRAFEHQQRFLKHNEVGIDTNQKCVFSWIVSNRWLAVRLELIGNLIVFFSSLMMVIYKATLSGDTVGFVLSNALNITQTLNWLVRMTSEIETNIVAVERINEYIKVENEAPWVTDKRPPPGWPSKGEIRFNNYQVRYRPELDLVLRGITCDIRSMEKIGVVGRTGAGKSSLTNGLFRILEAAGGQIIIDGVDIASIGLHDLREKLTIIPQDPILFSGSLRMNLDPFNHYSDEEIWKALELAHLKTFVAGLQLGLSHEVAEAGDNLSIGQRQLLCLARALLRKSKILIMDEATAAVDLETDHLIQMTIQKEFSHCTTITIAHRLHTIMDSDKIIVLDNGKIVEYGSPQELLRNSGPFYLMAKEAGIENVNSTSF
Chain of MRP2 (Homo sapiens, UniProt Q92887) (Q92887 whole entry): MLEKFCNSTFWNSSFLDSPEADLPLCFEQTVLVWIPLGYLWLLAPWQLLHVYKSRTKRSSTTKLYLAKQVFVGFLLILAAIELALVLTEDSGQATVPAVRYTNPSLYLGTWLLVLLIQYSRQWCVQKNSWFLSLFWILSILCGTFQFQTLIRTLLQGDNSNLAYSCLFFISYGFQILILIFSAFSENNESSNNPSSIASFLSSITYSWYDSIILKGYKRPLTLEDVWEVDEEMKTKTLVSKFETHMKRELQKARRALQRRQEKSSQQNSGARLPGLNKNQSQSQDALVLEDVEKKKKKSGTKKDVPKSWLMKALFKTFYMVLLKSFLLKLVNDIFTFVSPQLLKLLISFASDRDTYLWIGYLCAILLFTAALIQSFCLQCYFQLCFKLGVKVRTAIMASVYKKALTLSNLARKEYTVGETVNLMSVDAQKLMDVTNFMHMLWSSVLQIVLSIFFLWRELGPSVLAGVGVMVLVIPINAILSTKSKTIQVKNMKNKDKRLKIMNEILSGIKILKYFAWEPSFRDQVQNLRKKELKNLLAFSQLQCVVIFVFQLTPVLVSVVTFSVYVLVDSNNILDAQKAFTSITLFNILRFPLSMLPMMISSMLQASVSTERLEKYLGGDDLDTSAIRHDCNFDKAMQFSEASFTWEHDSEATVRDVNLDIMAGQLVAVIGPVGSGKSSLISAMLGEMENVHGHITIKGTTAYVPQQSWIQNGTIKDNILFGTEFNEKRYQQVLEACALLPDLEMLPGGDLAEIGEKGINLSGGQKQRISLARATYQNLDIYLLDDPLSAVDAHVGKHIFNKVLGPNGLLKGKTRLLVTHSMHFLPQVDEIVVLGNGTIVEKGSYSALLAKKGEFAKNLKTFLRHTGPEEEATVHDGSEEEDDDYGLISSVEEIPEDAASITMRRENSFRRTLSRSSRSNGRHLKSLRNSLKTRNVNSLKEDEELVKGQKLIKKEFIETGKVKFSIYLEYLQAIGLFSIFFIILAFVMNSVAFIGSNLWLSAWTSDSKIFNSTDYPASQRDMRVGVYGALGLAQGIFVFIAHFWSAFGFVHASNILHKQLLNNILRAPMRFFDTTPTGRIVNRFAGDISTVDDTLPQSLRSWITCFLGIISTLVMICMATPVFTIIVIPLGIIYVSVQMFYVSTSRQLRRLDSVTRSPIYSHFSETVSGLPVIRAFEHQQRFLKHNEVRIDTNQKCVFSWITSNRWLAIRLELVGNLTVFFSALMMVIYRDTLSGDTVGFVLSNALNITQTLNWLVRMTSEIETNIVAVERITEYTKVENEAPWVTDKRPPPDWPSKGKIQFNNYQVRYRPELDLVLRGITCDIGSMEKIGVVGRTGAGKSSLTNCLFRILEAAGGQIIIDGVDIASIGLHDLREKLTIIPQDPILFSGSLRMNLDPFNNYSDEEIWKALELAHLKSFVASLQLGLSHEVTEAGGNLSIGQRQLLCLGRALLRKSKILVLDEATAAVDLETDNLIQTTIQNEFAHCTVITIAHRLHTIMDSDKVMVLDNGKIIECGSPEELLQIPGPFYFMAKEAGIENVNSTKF

Increase of intracellular accumulation of GSMF [3, 8] | Increase of intracellular accumulation of GSMF ([3]; 50 μM, positive control in MOC experiment, Fig. 3(A)) | Increase of intracellular accumulation of GSMF [4] | Increase of intracellular accumulation of GSMF ([3]; 25 μM, MN/HK experiment, Fig. 3(B)) | SMILES | AUC0-t of MTX ([1]; oral MTX 5.0 mg/kg + water (MTX alone), n = 6, mean ± S.E.) | AUC0-t of MTX ([1]; oral MTX 5.0 mg/kg, MOC 2.0 g/kg thrice daily for 2 days, 7th dose 0.5 h before MTX, n = 5, mean ± S.E.) | AUC0-t of MTX ([1]; oral MTX 5.0 mg/kg, single dose MOC 2.0 g/kg 0.5 h before MTX, n = 6, mean ± S.E.) | AUC0-t of MTX ([1]; oral MTX 5.0 mg/kg, single dose MOC 4.0 g/kg 0.5 h before MTX, n = 6, mean ± S.E.) | Mortality of rats during the pharmacokinetic study [2] | Effect on cell viability (MTT) [5] | Effect on cell viability (MTT) [6] | Effect on BCRP [7]
– | – | – | – | CN(Cc1cnc2nc(N)nc(N)c2n1)c1ccc(C(=O)N[C@@H](CCC(=O)O)C(=O)O)cc1 [MTX, Methotrexate] | 44.6 ± 5.0^a μmol·min·mL^−^1 | 250.2 ± 31.2 μmol·min·mL^−^1 | 201.5 ± 39.2 μmol·min·mL^−^1 | 206.8 ± 35.9 μmol·min·mL^−^1 | all survived very well | – | – | –
331% | 203% | 72% | – | CN(C)C(=O)CCSC(SCCC(=O)O)c1cccc(/C=C/c2ccc3ccc(Cl)cc3n2)c1 (centres unmarked) [MK 571, reference compound] | – | – | – | – | – | – | – | –
75% | – | – | 34% | C=CCc1ccc(O)c(-c2ccc(O)c(CC=C)c2)c1 [HK, honokiol] | – | – | – | – | – | no toxic effects | no toxic effects | significantly inhibited
137% | – | – | – | C=CCc1ccc(O)c(-c2cc(CC=C)ccc2O)c1 [MN, magnolol] | – | – | – | – | – | no toxic effects | no toxic effects | significantly inhibited

Reference: paper PMC10962649 (Journal of Food and Drug Analysis, 2024)
